Published values pooled from the literature.
Lines come from different studies, so protocols differ.

SMILES | target or system | assay | test system | setting | endpoint | result
COc1cccc(-c2n[nH]c(SCc3ccccn3)n2)c1OC |  |  | female Sprague-Dawley rat, plasma | intravenous, 1 mg/kg, 10 min, single dose | concentration | 2680 ng/mL
Cc1noc(C)c1Cn1cc(N2C(=O)CN(Cc3cccc(O)c3)C2=O)cn1 |  |  | male Sprague-Dawley rat, plasma | oral, 100 mg/kg, 1 h | concentration | 30.5 ng/mL
Cc1nnc(SCC(=O)Nc2ccc(Br)cc2)nc1O | K562 | cell growth or viability |  |  | IC50 | > 200 µM
CCOC(=O)[C@@]12C[C@@H]1[C@@H](n1ccc3c(NC)nc(C#Cc4ccc(Cl)s4)nc31)[C@H](O)[C@@H]2O |  |  | male Sprague-Dawley rat, plasma | oral, 1 mg/kg, 15 min | concentration | 5.75 ng/mL
CCc1cc(-c2noc(-c3cc(OC)nc(C4CCCC4)c3)n2)cc(C)c1OC[C@@H](O)CO |  |  | Wistar rat, plasma | oral, 0.3 mg/kg, 3 h, single dose | concentration | 16.7 ng/mL
Nc1ccc(S(=O)(=O)NC(=O)/C=C\c2ccccc2Cl)cc1 | K562 | cell growth or viability |  |  | IC50 | > 200 µM
C[C@@H]1Cn2ncc(-c3ccc(C(=O)N4CCCc5ccccc54)cc3)c2CN1C(=O)[C@H](C)c1ccccc1 | Broad substrate specificity ATP-binding cassette transporter ABCG2 (ABCG2, Homo sapiens, UniProt Q9UNQ0) |  | dog, MDCK-MDR1 |  | Papp B→A | 13.4 ×10⁻⁶ cm/s
CN1CCN=C1c1ccc(NC(=O)c2ccc(C(=O)Nc3ccc(C4=NCCN4C)cc3)cc2)cc1 | K562 | cell growth or viability |  |  | IC50 | 171 µM
COc1ccc2c(=O)n(C)c(-c3ccccc3)nc2c1 |  |  | male Sprague-Dawley rat, lung | oral, 30 mg/kg, 2 h | concentration | 2.13 ng/mL
